Measured values taken from ChEMBL document CHEMBL4406880, “Design, synthesis, and bioactivity of dihydropyrimidine derivatives as kinesin spindle protein inhibitors” (Bioorg Med Chem, 2019).

Legend:
Format in all cases: functional
[1] = tested on: MCF7; experiment: Growth inhibition of human MCF7 cells assessed as cell viability at 0.001 uM incubated for 48 hrs by sulforhodamine B assay relative to control; details: MCF7, 48 h, read-out: Activity
[2] = tested on: SF-268; experiment: Growth inhibition of human SF268 cells assessed as cell viability at 0.001 uM incubated for 48 hrs by sulforhodamine B assay relative to control; details: SF-268, 48 h, read-out: Activity
[3] = tested on: NCI-H522; experiment: Growth inhibition of human NCI-H522 cells assessed as cell viability at 100 uM incubated for 48 hrs by sulforhodamine B assay; details: NCI-H522, 48 h, read-out: Activity
[4] = tested on: CAKI-1; experiment: Growth inhibition of human Caki1 cells assessed as cell viability at 100 uM incubated for 48 hrs by sulforhodamine B assay; details: CAKI-1, 48 h, read-out: Activity
[5] = tested on: SK-MEL-2; experiment: Growth inhibition of human SK-MEL-2 cells assessed as cell viability at 0.1 uM incubated for 48 hrs by sulforhodamine B assay; details: SK-MEL-2, 48 h, read-out: Activity
[6] = tested on: TK-10; experiment: Growth inhibition of human TK10 cells incubated for 48 hrs by sulforhodamine B assay; details: TK-10, 48 h
Outline: (§1)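 NCI-60 five-dose SRB assay. Cells were exposed for 48 h to tenfold dilutions of 0.01, 0.1, 1, 10 and 100 µM, in RPMI 1640 with 5% FBS. Plates fixed with TCA at the time of drug addition served as the time-zero reference. GI50 is the concentration giving a 50% reduction in net growth. TGI is total growth inhibition. LC50 is a net 50% loss of the initial cells.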

[7] = tested on: SNB-19; experiment: Growth inhibition of human SNB19 cells assessed as cell viability at 0.001 uM incubated for 48 hrs by sulforhodamine B assay relative to control; details: SNB-19, 48 h, read-out: Activity
[8] = tested on: SNB-19; experiment: Growth inhibition of human SNB19 cells incubated for 48 hrs by sulforhodamine B assay; details: SNB-19, 48 h; outline: as §1
[9] = tested on: SNB-75; experiment: Cell cycle arrest in human SNB75 cells assessed as accumulation in S phase at 2 uM incubated for 24 hrs by propidium iodide based flow cytometry (reference value: 33.92 %)
Outline: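 SNB-75 cells were exposed to 2 µM for 24 h at 37 °C, 5% CO2, then washed with PBS and fixed in 70% ethanol on ice for 15 min. They were stained 1 h at room temperature with 50 µg/mL propidium iodide, 0.1 mg/mL RNase A and 0.05% Triton X-100. DNA content was read by flow cytometry to give the % of cells in pre-G1, G0/G1, S and G2/M.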

[10] = tested on: U-251; experiment: Growth inhibition of human U251 cells assessed as cell viability at 1 uM incubated for 48 hrs by sulforhodamine B assay; details: U-251, 48 h, read-out: Activity
[11] = tested on: LOX IMVI; experiment: Growth inhibition of human LOXIMVI cells assessed as cell viability at 0.001 uM incubated for 48 hrs by sulforhodamine B assay relative to control; details: read-out: Activity
[12] = tested on: ACHN; experiment: Growth inhibition of human ACHN cells assessed as cell viability at 0.1 uM incubated for 48 hrs by sulforhodamine B assay; details: read-out: Activity
Outline: (§2)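 NCI-60 five-dose mode: five tenfold dilutions (0.01, 0.1, 1, 10, 100 µM) are applied for 48 h to cells in RPMI 1640 with 5% FBS at 37 °C. Endpoint is TCA fixation with sulforhodamine B read at 515 nm. % growth comes from the 0 h and control absorbances. GI50 is the concentration giving a 50% reduction in net cell growth.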

[13] = tested on: HOP-92; experiment: Growth inhibition of human HOP92 cells assessed as cell viability at 0.1 uM incubated for 48 hrs by sulforhodamine B assay; details: HOP-92, 48 h, read-out: Activity
[14] = tested on: SNB-75; experiment: Induction of apoptosis in human SNB75 cells assessed as late apoptotic cells at 2 uM incubated for 24 hrs by annexin V FITC and propidium iodide based flow cytometry (reference value: 0.59 %)
[15] = tested on: NCI-H226; experiment: Growth inhibition of human NCI-H226 cells assessed as cell viability at 0.1 uM incubated for 48 hrs by sulforhodamine B assay; details: NCI-H226, 48 h, read-out: Activity
[16] = tested on: MDA-MB-468; experiment: Growth inhibition of human MDA-MB-468 cells assessed as cell viability at 0.1 uM incubated for 48 hrs by sulforhodamine B assay; details: MDA-MB-468, 48 h, read-out: Activity
[17] = tested on: Malme-3M; experiment: Growth inhibition of human MALME-3M cells incubated for 48 hrs by sulforhodamine B assay
Outline: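 NCI-60 five-dose SRB assay in RPMI 1640 with 5% FBS, 37 °C, 5% CO2. Compound given at five tenfold dilutions, 0.01–100 µM, for 48 h. Adherent cells fixed with TCA, suspension cells with 16% final TCA. Bound SRB read at 515 nm and growth calculated against time-zero and untreated controls. GI50 taken from dose–response curves as the concentration giving a 50% decrease in net cell growth.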

[18] = tested on: NCI/ADR-RES; experiment: Growth inhibition of human NCI/ADR-RES cells assessed as cell viability at 0.1 uM incubated for 48 hrs by sulforhodamine B assay; details: read-out: Activity
[19] = tested on: NCI-H460; experiment: Growth inhibition of human NCI-H460 cells assessed as cell viability at 0.1 uM incubated for 48 hrs by sulforhodamine B assay; details: NCI-H460, 48 h, read-out: Activity
[20] = tested on: OVCAR-4; experiment: Growth inhibition of human OVCAR4 cells assessed as cell viability at 100 uM incubated for 48 hrs by sulforhodamine B assay; details: OVCAR-4, 48 h, read-out: Activity
[21] = tested on: EKVX; experiment: Growth inhibition of human EKVX cells assessed as cell viability at 1 uM incubated for 48 hrs by sulforhodamine B assay; details: read-out: Activity
[22] = tested on: KM12; experiment: Growth inhibition of human KM12 cells assessed as cell viability at 0.1 uM incubated for 48 hrs by sulforhodamine B assay; details: KM12, 48 h, read-out: Activity
[23] = tested on: OVCAR-5; experiment: Growth inhibition of human OVCAR5 cells assessed as cell viability at 1 uM incubated for 48 hrs by sulforhodamine B assay; details: OVCAR-5, 48 h, read-out: Activity
[24] = tested on: OVCAR-5; experiment: Growth inhibition of human OVCAR5 cells assessed as cell viability at 0.1 uM incubated for 48 hrs by sulforhodamine B assay; details: OVCAR-5, 48 h, read-out: Activity
[25] = tested on: A498; experiment: Growth inhibition of human A498 cells assessed as cell viability at 0.1 uM incubated for 48 hrs by sulforhodamine B assay; details: A498, 48 h, read-out: Activity; outline: as §2
[26] = read-out: LC50 (the source's name)
[27] = read-out: pLC50 (the source's name) (converted)

`CC1=C(C(=O)OCc2ccccc2)C(c2ccc3c(c2)OCO3)n2c(nc3ccccc32)N1` (racemic) showed a viability at 0.001 µM [1] of 86%, a viability at 0.001 µM [2] of 91% and a viability at 100 µM [3] of -8%. The viability at 100 µM [4] was 23%, the viability at 0.1 µM [5] was 101% and the GI50 ([6]; read-out: GI50) was over 100 µM. The CC50 [6, 26] was over 100 µM, the TGI ([6]; read-out: TGI) was over 100 µM and the GI50 ([6]; read-out: pGI50 (converted)) was over 100 µM. It also gave a CC50 [6, 27] of over 100 µM, a TGI ([6]; read-out: pTGI) of over 100 µM and a viability at 0.001 µM [7] of 94%. It also gave a GI50 ([8]; read-out: GI50) of 0.56 µM, a CC50 [8, 26] of over 100 µM and a TGI ([8]; read-out: TGI) of over 100 µM. For the same compound, the GI50 ([8]; read-out: pGI50 (converted)) was 0.562 µM, the CC50 [8, 27] was over 100 µM and the TGI ([8]; read-out: pTGI) was over 100 µM. For the same compound, the Activity [9] was 27.89%, the viability at 1 µM [10] was 26% and the viability at 0.001 µM [11] was 93%. It also gave a viability at 0.1 µM [12] of 107%, a viability at 0.1 µM [13] of 70% and an Activity [14] of 15.12%. For the same compound, the viability at 0.1 µM [15] was 97%, the viability at 0.1 µM [16] was 94% and the GI50 ([17]; read-out: GI50) was 0.44 µM. It also gave an LC50 ([17]; read-out: LC50) of over 100 µM, a TGI ([17]; read-out: TGI) of over 100 µM and a GI50 ([17]; read-out: pGI50 (converted)) of 0.437 µM. The LC50 ([17]; read-out: pLC50 (converted)) was over 100 µM, the TGI ([17]; read-out: pTGI) was over 100 µM and the viability at 0.1 µM [18] was 86%. The viability at 0.1 µM [19] was 100%, the viability at 100 µM [20] was 19% and the viability at 1 µM [21] was 41%. For the same compound, the viability at 0.1 µM [22] was 86%, the viability at 1 µM [23] was 52% and the viability at 0.1 µM [24] was 100%. For the same compound, the viability at 0.1 µM [25] was 95%.
